High-throughput results as filed in PubChem.
DNA FID counter – compounds displacing fluorescent DNA intercalator, primary screen, artefact control for HCV NS3 helicase inhibitor project, biochemical, FID fluorescence; DNA fluorescent intercalator displacement; inhibition, % at 7.9 µM; 0.17% of 290,000 active; AID 1845, 2009; in the data active = inhibition above about 37%;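 note: 0% = vehicle and 100% = reference compound; higher means more ethidium bromide displaced from hairpin DNA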
HCV NS3 hel inh – inhibitors of HCV NS3 helicase, primary screen, biochemical, Cy5 molecular beacon fluorescence; NS3 helicase DNA unwinding; 0.56% of 290,000 active; inhibition, % at 10.9 µM; AID 1800, 2009; Hepatitis C virus NS3 helicase;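 active = inhibition above the mean of all tested compounds plus 3 SD, set per campaign, cut at about 35% in these data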;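 note: 0% = DMSO wells and 100% = thioflavine S control wells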
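System: Hepatitis C virus NS3 helicase domain fragment enzyme | Reagent: Annealed dual-labelled DNA beacon duplex, ATP-started | Compound dosing: 10.9 µM single point, 0.8% DMSO | Incubation: 1 h reaction at 25 °C, ATP-initiated | Technique: Cy5 fluorescence | Evaluation: Percent inhibition from t60/t0 fluorescence ratio | Benchmarks: Low DMSO, high thioflavine S at 110 µM | Replication: Singlicate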
MEKK3 PB1 HTS – modulators of MEKK3-MEK5 PB1 binding, primary screen, biochemical, wildtype MEKK3, multiplex bead flow cytometry, Alexa488-MEK5. Mitogen-activated protein kinase kinase kinase 3 (Homo sapiens), Q99759. bead-based flow cytometry, Alexa488-MEK5 binding to MEKK3; actives lie on both sides; 0 = blocked by unlabeled MEK5, 100 = vehicle. binding response (% of control), % at 10 µM. 1.4% of 290,000 active. AID 1529, 2009;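 active = binding response more than 3 SD above or below the average of its plate-row segment, actives on both sides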;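 note: Alexa488 bead fluorescence after subtracting the streptavidin-only scavenger bead signal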
Target sequence (Q99759 whole entry, looked up): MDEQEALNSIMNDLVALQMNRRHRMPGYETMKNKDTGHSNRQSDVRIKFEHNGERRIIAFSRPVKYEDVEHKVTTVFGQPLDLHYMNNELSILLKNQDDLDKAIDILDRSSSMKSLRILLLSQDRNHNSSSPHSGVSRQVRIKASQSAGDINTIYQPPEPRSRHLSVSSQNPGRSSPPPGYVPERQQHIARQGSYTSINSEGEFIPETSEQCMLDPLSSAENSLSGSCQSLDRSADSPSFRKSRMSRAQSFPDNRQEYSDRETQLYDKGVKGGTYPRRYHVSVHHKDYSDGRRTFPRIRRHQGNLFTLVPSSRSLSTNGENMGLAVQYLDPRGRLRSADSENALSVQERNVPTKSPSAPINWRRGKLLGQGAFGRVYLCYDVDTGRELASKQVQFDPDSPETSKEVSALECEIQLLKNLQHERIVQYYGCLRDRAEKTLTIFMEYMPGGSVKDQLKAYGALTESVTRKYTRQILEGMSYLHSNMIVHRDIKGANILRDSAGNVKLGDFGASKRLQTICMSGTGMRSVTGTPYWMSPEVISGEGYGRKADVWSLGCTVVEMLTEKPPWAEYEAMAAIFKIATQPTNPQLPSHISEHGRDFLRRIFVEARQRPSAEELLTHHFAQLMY
MEKK2 WT-MEK5 – modulators of MEK5 binding to wildtype MEKK2, primary screen, biochemical, multiplex bead flow cytometry, Alexa488-MEK5. 1.1% of 290,000 active. AID 1531, 2009. Alexa488-MEK5 binding to MEKK2 WT; actives lie on both sides. binding response (% of control), % at 10 µM; in the data active = binding response below about 67% or above about 130%
MEKK2mut PB1 HTS – MEK5 binding signal on mutant MEKK2 PB1, primary screen, biochemical, multiplex bead flow cytometry, Alexa488-MEK5; percent response, % at 10 µM; Alexa488-MEK5 binding to MEKK2 mutant; AID 1530, 2009; 0.35% of 290,000 active; in the data active = percent response above about 24%, passing the limit was not always enough
T cruzi repl – inhibitors of intracellular T. cruzi growth, primary screen, luminescence, NIH3T3 host cells | T. cruzi beta-gal in NIH3T3, 90 h | inhibition, % (test concentration not listed) | 1.4% of 300,000 active | AID 1885, 2009;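 active = mean inhibition across valid replicates above about 55%, limit read from the data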;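 note: signal also drops with host cell toxicity which is not excluded here; 0% = plate median of DMSO wells and 100% = zero luminescence signal; higher percent means less beta-gal luminescence so fewer parasites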
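Read-out: Parasite load inhibition, % | Test system: Mouse NIH/3T3 fibroblasts infected with β-gal-expressing T. cruzi Tulahuen C4 | Amount: 5,000 cells/well | Medium: DMEM, 2% fetal bovine serum | Signal: GalScreen β-gal luminescence, detergent lysis, 60 min | Timing: 3 h attach, ≥90 h co-culture | Also added: Tulahuen C4 trypomastigotes, 5000/well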
The depositor's hits bear a star; . = no result shown; [ ] = remark or other dose. Sampled rows, rich in hits. Any-hit rate of the full collection: about 4.1%.

SMILES	DNA FID counter	HCV NS3 hel inh	MEKK3 PB1 HTS	MEKK2 WT-MEK5	MEKK2mut PB1 HTS	T cruzi repl
O=C1NCCN/C1=C\C(=O)c1cccc(Br)c1	-2	-28	105	98	9	-6
CCOc1ccccc1N1CCN(Cc2cccc(OC)c2O)CC1	4	-10	98	101	6	-19
COC(=O)C1CCN(C(=O)CSc2nnc(-c3ccccc3)o2)CC1	.	.	.	.	.	-7
COc1cc(/C=C2\SC(=S)N(NC(=O)c3ccncc3)C2=O)ccc1O	2	4	93	-3.0*	16	8
CC(C)c1cc(C(C)C)c(S(=O)(=O)N2c3ccccc3[C@]3(Br)C[C@H]4C(=O)N[C@@H](Cc5ccccc5)C(=O)N4[C@H]23)c(C(C)C)c1	.	.	102	85	-1	55*
COc1cc(C(=O)NCC(c2cccnc2)N2CCN(c3ccc(F)cc3)CC2)cc(OC)c1OC (configuration not stated)	-40	-9	105	100	-5	71*
CCN1CC(CN(C)Cc2nc(-c3ccc(C(F)(F)F)cc3)oc2C)CC1=O (configuration not stated)	-7	15	97	95	-2	59*
CCN(CC)S(=O)(=O)c1cccc(C(=O)N/N=C/c2cccc(O)c2O)c1	-13	46*	100	99	-2	3
COc1ccc2ccccc2c1/C=N/NC(=O)c1ccc(C)nc1	-32	-11	99	99	-1	-2
O=C(c1cc(-c2ccncc2)nc2ccc(Br)cc12)N1CCN(Cc2ccc3c(c2)OCO3)CC1	-2	-8	94	96	0	79*
COc1ccc(N2C3=C(CC4=C2CC(C)(C)CC4=O)C(=O)CC(C)(C)C3)cc1	-6	4	92	90	-4	64*
C=CCN1C(=O)/C(=C/C=C2/N(CC)c3ccc(S(=O)(=O)N(C)C)cc3N2CC)SC1=S	-20	-5	65	36*[inhibitor]	-17	25
COc1cccc(CC2(CO)CCCN(Cc3ccc(OC)c(C)c3OC)C2)c1 (configuration not stated)	14	-48	102	110	1	47
COc1ccccc1NC(=O)CCn1c(=O)c2cccn2c2ccccc21	-30	5	102	106	3	11
Cc1ccc(NC(=S)NNC(=O)c2cccc([N+](=O)[O-])c2)cc1Cl	-2	2	99	99	-2	-28
CCOc1cc(S(=O)(=O)N2CC=C(c3ccc(F)cc3)CC2)c(OCC)cc1-n1cnnn1	-4	5	97	97	-5	35
CSc1c(CC(=O)Nc2ccccc2)n(C)c2ccccc12	-1	-12	104	110	7	8
CC1CCN(c2ccc(NC(=O)c3ccc([N+](=O)[O-])o3)cc2)CC1	.	.	.	.	.	72*
CCC1=Nc2cc(C(=O)NCCN3CCCC3)ccc2Sc2ccccc21	19	-43	101	135*	16	18
O=C1c2cccc3c(N4CCCCC4)ccc(c23)C(=O)N1c1cccc(O)c1	-10	-1	100	91	-2	31
O=[N+]([O-])c1ccc(S(=O)(=O)Nc2ccc(-c3ccc(N4CCCC4)nn3)cc2)cc1	.	.	.	.	.	55*
O=C(Nc1ccccc1NS(=O)(=O)c1ccc(F)cc1)C1CCC1	3	-9	104	104	0	-13
CCOC(=O)c1ccc(NC(=S)N(Cc2cccnc2)Cc2ccco2)cc1	-24	2	117	104	0	55*
O=C(NCC(c1cccnc1)N1CCN(c2ccc(F)cc2)CC1)c1ccc(F)cc1 (configuration not stated)	-13	1	102	102	6	60*
CCOC(=O)c1cc2cc([N+](=O)[O-])cc(OC)c2oc1=O	1	8	105	108	6	-10
COc1cc(-c2cc(-c3ccccc3)nc(SCC(=O)Nc3nccs3)c2C#N)cc(OC)c1OC	1	1	104	97	4	55*
COc1ccc(CCN(C)CC(O)COC(c2ccc(F)cc2)c2ccc(F)cc2)cc1OC (configuration not stated)	22	-64	101	145*	13	39
